Experiments:
[1] = target: T1, Kappa-type opioid receptor (Cavia porcellus, UniProt P41144); test: Binding affinity against opioid receptor kappa from guinea pig brain, using [3H](-)-bremazocine as radioligand.
Summary of the method: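 Guinea pig brain P2 membranes (500 μg protein) with 2 nM [3H](-)-bremazocine plus 100 nM DAMGO and 100 nM DSTLE blocking μ/δ, 10 mM Tris-HCl pH 7.4, 90 min, 25 °C; nonspecific with 10 μM levallorphan; filtration.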

[2] = target: Muscarinic acetylcholine receptor; test: Binding affinity against muscarinic cholinergic receptor from rat brain, using [3H]-QNB as radioligand.
Summary of the method: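 Rat brain P2 membranes (~500 μg protein) with 0.3 nM [3H]QNB in 0.5 mL Krebs-Henseleit/HEPES pH 7.4, 60–90 min, 37 °C. Nonspecific binding with 10 μM QNB. Stopped with ice-cold PBS, then filtration. […] IC50 converted to Ki by Cheng-Prusoff.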

D(2) dopamine receptor [3] = target: T2, D(2) dopamine receptor (Rattus norvegicus, UniProt P61169); test: Binding affinity against dopamine receptor D2 from rat brain, using [3H](-)-sulpiride as radioligand.
T2 sequence (P61169 whole entry): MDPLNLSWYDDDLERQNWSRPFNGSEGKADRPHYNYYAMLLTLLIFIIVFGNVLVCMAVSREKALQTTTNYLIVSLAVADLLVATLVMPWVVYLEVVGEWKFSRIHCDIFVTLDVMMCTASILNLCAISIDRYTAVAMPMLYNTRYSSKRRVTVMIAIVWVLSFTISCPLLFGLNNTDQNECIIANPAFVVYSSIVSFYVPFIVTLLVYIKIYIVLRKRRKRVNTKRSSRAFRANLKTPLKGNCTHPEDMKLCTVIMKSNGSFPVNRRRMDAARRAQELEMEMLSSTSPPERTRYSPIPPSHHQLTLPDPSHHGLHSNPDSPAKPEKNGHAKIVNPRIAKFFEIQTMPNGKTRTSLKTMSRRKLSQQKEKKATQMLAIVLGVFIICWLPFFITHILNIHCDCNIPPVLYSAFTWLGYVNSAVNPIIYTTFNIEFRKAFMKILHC
Summary of the method: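 Rat brain crude P2 membranes (500 μg protein) incubated with 5 nM [3H](-)-sulpiride in 50 mM Tris-HCl pH 7.7 + 120 mM NaCl, 60 min, 25 °C; nonspecific with 1 μM haloperidol; filtration.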

[4] = target: T1, Kappa-type opioid receptor; test: Binding affinity against Opioid receptor kappa 1 from guinea pig brain, using [3H](-)-bremazocine as radioligand.
Summary of the method: (§1)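 Guinea pig brain crude P2 membranes (500 μg protein) with 2 nM [3H](-)-bremazocine, plus 100 nM DAMGO and 100 nM DSTLE to block μ/δ sites. Incubated in 0.5 mL 10 mM Tris-HCl pH 7.4, 90 min, 25 °C. Nonspecific binding with 10 μM levallorphan. Filtration. Screened at 100–10 000 nM. No inhibition = <30% at 10 000 nM.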

D(2) dopamine receptor [5] = target: T2, D(2) dopamine receptor; test: Binding affinity against Dopamine receptor D2 from rat brain, using [3H](-)-sulpiride as radioligand.
Summary of the method: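 Rat brain (minus cerebella) crude P2 membranes, 500 μg protein, incubated with 5 nM [3H](-)-sulpiride in 0.5 mL 50 mM Tris-HCl pH 7.7 + 120 mM NaCl, 60 min, 25 °C. Nonspecific binding with 1 μM haloperidol. Filtration, scintillation counting. […] IC50 by curve fitting, Cheng-Prusoff Ki.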

[6] = target: T1, Kappa-type opioid receptor; test: Binding affinity against Opioid receptor kappa 1 from guinea pig brain, using [3H](-)-bremazocine as radioligand; NI=no inhibition; summary of the method: as §1
[7] = target: T1, Kappa-type opioid receptor; test: Binding affinity against opioid receptor kappa from guinea pig brain, using [3H](-)-bremazocine as radioligand; NI=no inhibition; summary of the method: as §1

T1 sequence (P41144 whole entry): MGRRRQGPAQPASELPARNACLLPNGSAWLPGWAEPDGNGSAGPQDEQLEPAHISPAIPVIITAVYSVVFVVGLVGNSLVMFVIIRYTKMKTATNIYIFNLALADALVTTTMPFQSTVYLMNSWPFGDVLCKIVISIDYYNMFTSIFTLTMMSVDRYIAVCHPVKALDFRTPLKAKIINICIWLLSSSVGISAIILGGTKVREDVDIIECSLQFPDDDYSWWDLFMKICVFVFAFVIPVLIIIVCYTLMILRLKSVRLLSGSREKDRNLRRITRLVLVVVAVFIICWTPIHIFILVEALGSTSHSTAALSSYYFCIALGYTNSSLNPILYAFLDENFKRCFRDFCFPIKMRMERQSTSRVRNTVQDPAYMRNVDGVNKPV

| Compound | Ki [1] [µM] | Ki [2] [µM] | Ki (D(2) dopamine receptor [3]) [µM] | Ki [4] [µM] | Ki (D(2) dopamine receptor [5]) [µM] | Ki [6] | Ki [7] |
| --- | --- | --- | --- | --- | --- | --- | --- |
| CCCCCN1CC[C@@]2(C)c3cc(O)ccc3CC1[C@H]2C (single isomer, unassigned; (+)) | 1.99 | 56.85 | 2.53 |  |  |  |  |
| CN(CCc1cc(Cl)c(Cl)cc1I)CCN1CCCC1 |  | 7 |  | 18.5 | 1.31 |  |  |
| FCCCN(CCc1ccc(Cl)c(Cl)c1)CCN1CCCC1 |  | 32.03 |  | 10.5 | 3.11 |  |  |
| CCCN1CCN(CCc2ccc(Cl)c(Cl)c2)CC1 |  |  |  |  | 2.9 | Not Active |  |
| CN(CCc1ccc(Cl)c(Cl)c1)CCN1CCCC1 |  |  |  |  |  | Not Active |  |
| FCCCN1CCN(CCc2ccc(Cl)c(Cl)c2)CC1 |  | 682.5 | 12 |  |  |  | Not Active |
